Test results: ChEMBL document CHEMBL5303300, “EUbOPEN Chemogenomics Library - Multiplex” (2023)
“And” between values parts separate entries of the source, which are not always exact repeats. Equal entries are not always repeated.

Assays:
Type in all cases: toxicity, cell-based
[1] = test system: Fibroblast; test: Multiplex assay against human fibroblast; conditions: number of replicates 2
In short: (§1)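 Compound was added to live cells that had been stained at seeding with Hoechst33342, BioTracker Green Microtubule Cytoskeleton Dye, MitoTracker Red and Annexin V Alexa Fluor 680, and imaging followed on a CQ1 microscope at 37°C and 5% CO2. CellPathfinder machine-learning gating divided cells into Hoechst high-intensity objects or normal cells, normal cells into healthy, pyknosed or fragmented nuclei, and pyknosed cells into mitotic or apoptotic. Tubulin, mitochondrial-mass and membrane-permeability phenotypes are per cents of healthy-nucleus cells.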

[2] = test system: HEK-293T; test: Multiplex assay against HEK293T; conditions: human, number of replicates 2; in short: as §1
[3] = test system: U2OS; test: Multiplex assay against U2OS; conditions: human, number of replicates 2; in short: as §1
[4] = 12 h, 1 µM, compound concentration 1 uM
[5] = 12 h, 10 µM, compound concentration 10 uM
[6] = 24 h, 1 µM, compound concentration 1 uM
[7] = 24 h, 10 µM, compound concentration 10 uM
[8] = 48 h, 1 µM, compound concentration 1 uM
[9] = 48 h, 10 µM, compound concentration 10 uM

Question: Which results are given for `O=C(Nc1ccc(Cl)c(-c2ccccn2)c1)c1cccc(COc2ccc(Br)cc2CNCCO)c1.O=CO`?
Answer: Population Apoptotic (%) [1, 4]: 41% and 58%; Population Fragmented Nuclei (%) [1, 4]: 4% and 14%; Population Healthy Nuclei (%) [1, 4]: 72% and 56%; Population Hoechst High Intensity Objects (%) [1, 4]: 0% and 1%; Population Membrane Permeable-Phenotype (%) [1, 4]: 10% and 13%; Population Mitochondria Different-Phenotype (%) [1, 4]: 1% and 6%; Population Mitotic Cells (%) [1, 4]: 58% and 41%; Population Normal (%) [1, 4]: 100% and 98%; Population Pyknosed Nuclei (%) [1, 4]: 23% and 28%; Population Tubulin-Different-Phenotype (%) [1, 4]: 71% and 68%; Total Cell Count [1, 4]: 208 and 161; Population Apoptotic (%) [1, 5]: 46% and 42%; Population Fragmented Nuclei (%) [1, 5]: 15% and 17%; Population Healthy Nuclei (%) [1, 5]: 58%; Population Hoechst High Intensity Objects (%) [1, 5]: 0%; Population Membrane Permeable-Phenotype (%) [1, 5]: 21% and 16%; Population Mitochondria Different-Phenotype (%) [1, 5]: 6% and 14%; Population Mitotic Cells (%) [1, 5]: 53% and 57%; Population Normal (%) [1, 5]: 100% and 99%; Population Pyknosed Nuclei (%) [1, 5]: 25% and 24%; Population Tubulin-Different-Phenotype (%) [1, 5]: 83% and 85%; Total Cell Count [1, 5]: 318 and 361; Population Apoptotic (%) [1, 6]: 55% and 63%; Population Fragmented Nuclei (%) [1, 6]: 9% and 11%; Population Healthy Nuclei (%) [1, 6]: 69% and 58%; Population Hoechst High Intensity Objects (%) [1, 6]: 0%; Population Membrane Permeable-Phenotype (%) [1, 6]: 6% and 5%; Population Mitochondria Different-Phenotype (%) [1, 6]: 5% and 8%; Population Mitotic Cells (%) [1, 6]: 44% and 36%; Population Normal (%) [1, 6]: 99% and 100%; Population Pyknosed Nuclei (%) [1, 6]: 21% and 30%; Population Tubulin-Different-Phenotype (%) [1, 6]: 59% and 61%; Total Cell Count [1, 6]: 224 and 146; Population Apoptotic (%) [1, 7]: 76% and 81%; Population Fragmented Nuclei (%) [1, 7]: 10% and 6%; Population Healthy Nuclei (%) [1, 7]: 40% and 46%; Population Hoechst High Intensity Objects (%) [1, 7]: 0% and 1%; Population Mitochondria Different-Phenotype (%) [1, 7]: 40% and 50%; Population Mitotic Cells (%) [1, 7]: 23% and 18%; Population Normal (%) [1, 7]: 99% and 98%; Population Pyknosed Nuclei (%) [1, 7]: 49% and 47%; Population Tubulin-Different-Phenotype (%) [1, 7]: 82%; Total Cell Count [1, 7]: 238 and 280; Population Apoptotic (%) [1, 8]: 61% and 78%; Population Fragmented Nuclei (%) [1, 8]: 9% and 12%; Population Healthy Nuclei (%) [1, 8]: 72% and 64%; Population Hoechst High Intensity Objects (%) [1, 8]: 1%; Population Membrane Permeable-Phenotype (%) [1, 8]: 4% and 5%; Population Mitochondria Different-Phenotype (%) [1, 8]: 3% and 8%; Population Mitotic Cells (%) [1, 8]: 38% and 21%; Population Normal (%) [1, 8]: 98%; Population Pyknosed Nuclei (%) [1, 8]: 18% and 22%; Population Tubulin-Different-Phenotype (%) [1, 8]: 54% and 42%; Total Cell Count [1, 8]: 215 and 165; Population Apoptotic (%) [1, 9]: 95%; Population Fragmented Nuclei (%) [1, 9]: 9% and 8%; Population Healthy Nuclei (%) [1, 9]: 12% and 13%; Population Hoechst High Intensity Objects (%) [1, 9]: 0%; Population Membrane Permeable-Phenotype (%) [1, 9]: 38% and 27%; Population Mitochondria Different-Phenotype (%) [1, 9]: 23% and 41%; Population Mitotic Cells (%) [1, 9]: 4%; Population Normal (%) [1, 9]: 99%; Population Pyknosed Nuclei (%) [1, 9]: 78% and 77%; Population Tubulin-Different-Phenotype (%) [1, 9]: 66% and 75%; Total Cell Count [1, 9]: 174 and 211; Population Apoptotic (%) [2, 4]: 56% and 52%; Population Fragmented Nuclei (%) [2, 4]: 4% and 3%; Population Healthy Nuclei (%) [2, 4]: 76% and 80%; Population Hoechst High Intensity Objects (%) [2, 4]: 8% and 10%; Population Membrane Permeable-Phenotype (%) [2, 4]: 6% and 5%; Population Mitochondria Different-Phenotype (%) [2, 4]: 37% and 35%; Population Mitotic Cells (%) [2, 4]: 43% and 47%; Population Normal (%) [2, 4]: 91% and 89%; Population Pyknosed Nuclei (%) [2, 4]: 18% and 15%; Population Tubulin-Different-Phenotype (%) [2, 4]: 92% and 94%; Total Cell Count [2, 4]: 417 and 613; Population Apoptotic (%) [2, 5]: 85% and 73%; Population Fragmented Nuclei (%) [2, 5]: 0% and 7%; Population Healthy Nuclei (%) [2, 5]: 79% and 71%; Population Hoechst High Intensity Objects (%) [2, 5]: 11% and 13%; Population Membrane Permeable-Phenotype (%) [2, 5]: 1%; Population Mitochondria Different-Phenotype (%) [2, 5]: 91% and 83%; Population Mitotic Cells (%) [2, 5]: 14% and 26%; Population Normal (%) [2, 5]: 88% and 86%; Population Pyknosed Nuclei (%) [2, 5]: 19% and 21%; Population Tubulin-Different-Phenotype (%) [2, 5]: 81% and 95%; Total Cell Count [2, 5]: 238 and 269; Population Apoptotic (%) [2, 6]: 48% and 54%; Population Fragmented Nuclei (%) [2, 6]: 4% and 6%; Population Healthy Nuclei (%) [2, 6]: 85% and 82%; Population Hoechst High Intensity Objects (%) [2, 6]: 6% and 10%; Population Membrane Permeable-Phenotype (%) [2, 6]: 6%; Population Mitochondria Different-Phenotype (%) [2, 6]: 29% and 19%; Population Mitotic Cells (%) [2, 6]: 51% and 45%; Population Normal (%) [2, 6]: 93% and 89%; Population Pyknosed Nuclei (%) [2, 6]: 9% and 11%; Population Tubulin-Different-Phenotype (%) [2, 6]: 88% and 86%; Total Cell Count [2, 6]: 566 and 806; Population Apoptotic (%) [2, 7]: 82% and 80%; Population Fragmented Nuclei (%) [2, 7]: 4%; Population Healthy Nuclei (%) [2, 7]: 75% and 72%; Population Hoechst High Intensity Objects (%) [2, 7]: 16% and 15%; Population Membrane Permeable-Phenotype (%) [2, 7]: 1% and 2%; Population Mitochondria Different-Phenotype (%) [2, 7]: 95% and 89%; Population Mitotic Cells (%) [2, 7]: 17% and 19%; Population Normal (%) [2, 7]: 83% and 84%; Population Pyknosed Nuclei (%) [2, 7]: 19% and 23%; Population Tubulin-Different-Phenotype (%) [2, 7]: 74% and 91%; Total Cell Count [2, 7]: 248 and 263; Population Apoptotic (%) [2, 8]: 48% and 34%; Population Fragmented Nuclei (%) [2, 8]: 7% and 9%; Population Healthy Nuclei (%) [2, 8]: 87% and 85%; Population Hoechst High Intensity Objects (%) [2, 8]: 8% and 10%; Population Membrane Permeable-Phenotype (%) [2, 8]: 9% and 8%; Population Mitochondria Different-Phenotype (%) [2, 8]: 8% and 5%; Population Mitotic Cells (%) [2, 8]: 51% and 65%; Population Normal (%) [2, 8]: 91% and 89%; Population Pyknosed Nuclei (%) [2, 8]: 4%; Population Tubulin-Different-Phenotype (%) [2, 8]: 61% and 66%; Total Cell Count [2, 8]: 894 and 1474; Population Apoptotic (%) [2, 9]: 79% and 78%; Population Fragmented Nuclei (%) [2, 9]: 3% and 1%; Population Healthy Nuclei (%) [2, 9]: 71% and 68%; Population Hoechst High Intensity Objects (%) [2, 9]: 19% and 12%; Population Membrane Permeable-Phenotype (%) [2, 9]: 4% and 1%; Population Mitochondria Different-Phenotype (%) [2, 9]: 82% and 86%; Population Mitotic Cells (%) [2, 9]: 20% and 21%; Population Normal (%) [2, 9]: 80% and 87%; Population Pyknosed Nuclei (%) [2, 9]: 24% and 29%; Population Tubulin-Different-Phenotype (%) [2, 9]: 84% and 89%; Total Cell Count [2, 9]: 339 and 305; Population Apoptotic (%) [3, 4]: 71% and 88%; Population Fragmented Nuclei (%) [3, 4]: 11% and 3%; Population Healthy Nuclei (%) [3, 4]: 62% and 75%; Population Hoechst High Intensity Objects (%) [3, 4]: 0%; Population Membrane Permeable-Phenotype (%) [3, 4]: 47% and 48%; Population Mitochondria Different-Phenotype (%) [3, 4]: 23% and 66%; Population Mitotic Cells (%) [3, 4]: 28% and 11%; Population Normal (%) [3, 4]: 100%; Population Pyknosed Nuclei (%) [3, 4]: 25% and 20%; Population Tubulin-Different-Phenotype (%) [3, 4]: 82% and 87%; Population Apoptotic (%) [3, 5]: 75% and 64%; Population Healthy Nuclei (%) [3, 5]: 44% and 72%; Population Hoechst High Intensity Objects (%) [3, 5]: 0%; Population Membrane Permeable-Phenotype (%) [3, 5]: 62% and 32%; Population Mitochondria Different-Phenotype (%) [3, 5]: 62% and 57%; Population Mitotic Cells (%) [3, 5]: 25% and 36%; Population Normal (%) [3, 5]: 100%; Population Pyknosed Nuclei (%) [3, 5]: 11% and 16%; Population Tubulin-Different-Phenotype (%) [3, 5]: 100% and 93%; Population Apoptotic (%) [3, 6]: 69% and 82%; Population Healthy Nuclei (%) [3, 6]: 48% and 76%; Population Hoechst High Intensity Objects (%) [3, 6]: 0%; Population Membrane Permeable-Phenotype (%) [3, 6]: 31% and 45%; Population Mitochondria Different-Phenotype (%) [3, 6]: 57% and 69%; Population Mitotic Cells (%) [3, 6]: 30% and 17%; Population Normal (%) [3, 6]: 100% and 99%; Population Pyknosed Nuclei (%) [3, 6]: 33% and 20%; Population Tubulin-Different-Phenotype (%) [3, 6]: 100% and 84%; Population Apoptotic (%) [3, 7]: 100% and 71%; Population Healthy Nuclei (%) [3, 7]: 51% and 63%; Population Hoechst High Intensity Objects (%) [3, 7]: 0%; Population Membrane Permeable-Phenotype (%) [3, 7]: 82% and 75%; Population Mitochondria Different-Phenotype (%) [3, 7]: 82% and 72%; Population Normal (%) [3, 7]: 100%; Population Pyknosed Nuclei (%) [3, 7]: 15% and 28%; Population Tubulin-Different-Phenotype (%) [3, 7]: 100% and 98%; Population Apoptotic (%) [3, 8]: 69% and 89%; Population Healthy Nuclei (%) [3, 8]: 52% and 66%; Population Hoechst High Intensity Objects (%) [3, 8]: 2% and 0%; Population Membrane Permeable-Phenotype (%) [3, 8]: 40% and 46%; Population Mitochondria Different-Phenotype (%) [3, 8]: 52% and 59%; Population Mitotic Cells (%) [3, 8]: 30% and 10%; Population Normal (%) [3, 8]: 97% and 100%; Population Pyknosed Nuclei (%) [3, 8]: 27% and 30%; Population Tubulin-Different-Phenotype (%) [3, 8]: 92% and 65%; Population Apoptotic (%) [3, 9]: 94% and 90%; Population Healthy Nuclei (%) [3, 9]: 15% and 28%; Population Hoechst High Intensity Objects (%) [3, 9]: 2% and 1%; Population Membrane Permeable-Phenotype (%) [3, 9]: 100% and 80%; Population Mitochondria Different-Phenotype (%) [3, 9]: 66% and 72%; Population Mitotic Cells (%) [3, 9]: 5% and 9%; Population Normal (%) [3, 9]: 97% and 98%; Population Pyknosed Nuclei (%) [3, 9]: 44% and 62%; Population Tubulin-Different-Phenotype (%) [3, 9]: 100% and 97%
